Sampled rows, rich in hits. Any-hit rate of the full collection: about 1.4%.
STK33 inh – inhibitors of human STK33 kinase; inhibition, % at 10 µM; Q9BYT3; 320,000 compounds, 0.073% hits; purified STK33, MBP phosphorylation, ADP-Glo luminescence;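 active means inhibition at or above 25%, using the most active replicate where run in duplicate; inactive means inhibition below 25%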
GSIS activator – GLuc luminescence reporter in INS-1E cells, primary screen for activators of glucose-dependent secretion of insulin; INS-1E GLuc reporter insulin secretion, 2-3 h; 370,000 compounds, 0.61% hits; AID 743287; activation, % at 16.6 µM;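 active means lowest replicate activation of at least 40%, so every replicate reaches that level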
Env fusion inh – inhibitors of HIV Env-mediated cell fusion | HeLa-JRFL Env/CEM21 cell fusion, luciferase | inhibition, % at 12.3 µM | 360,000 compounds, 1.1% hits;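 active means mean replicate inhibition score of at least 50 and every replicate individually at or above 50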
CDK5 inh – CDK5/p35 (human) kinase inhibition. Q00535+Q15078. Recombinant CDK5/p35, ADP-Glo luminescence, 60 min. inhibition, % at 10 µM. 330,000 compounds, 0.01% hits;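 active means highest replicate inhibition of at least 50% and at least 75% of replicates reaching 50%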
Target sequence (Q00535 whole entry, looked up): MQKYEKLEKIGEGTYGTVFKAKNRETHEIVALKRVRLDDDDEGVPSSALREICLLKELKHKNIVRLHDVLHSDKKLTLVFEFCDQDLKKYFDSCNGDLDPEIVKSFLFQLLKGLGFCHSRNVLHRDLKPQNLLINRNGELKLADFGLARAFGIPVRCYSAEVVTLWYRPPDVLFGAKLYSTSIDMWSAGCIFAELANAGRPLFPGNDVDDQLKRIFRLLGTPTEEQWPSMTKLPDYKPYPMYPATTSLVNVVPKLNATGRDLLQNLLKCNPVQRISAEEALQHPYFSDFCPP
Target sequence (Q15078 whole entry, looked up): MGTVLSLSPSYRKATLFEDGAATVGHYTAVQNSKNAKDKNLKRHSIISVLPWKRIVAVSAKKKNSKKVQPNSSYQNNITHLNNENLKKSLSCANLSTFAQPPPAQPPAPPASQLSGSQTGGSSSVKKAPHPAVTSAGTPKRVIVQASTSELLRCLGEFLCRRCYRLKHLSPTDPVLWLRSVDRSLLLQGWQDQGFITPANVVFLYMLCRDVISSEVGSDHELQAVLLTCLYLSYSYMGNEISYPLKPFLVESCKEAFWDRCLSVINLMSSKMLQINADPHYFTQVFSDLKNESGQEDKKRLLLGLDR
GSK3beta inhib – blocks human GSK3beta kinase activity; P49841; 300,000 compounds, 0.038% hits; GST-GSK3beta kinase, ADP-Glo luminescence, 60 min; hits give low values; activity score (negative = inhibition), % at 10 µM; AID 2097;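 active means more than half of replicate wells score below -50%, meaning over 50% inhibition versus plate controls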
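test system = GST-tagged human GSK3beta kinase, cell-free | reagent = 25 µM ATP with peptide substrate | dosing = one dose of 10 µM per compound | schedule = 60 min reaction, RT | detection = luminescent ADP-Glo measurement of ADP formed | control set = DMSO neutral wells and GW8510 at 20 µM as positive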
GSK3 alpha inh – inhibitors of human GSK-3 alpha kinase; P49840; ADP-Glo luminescence, 60 min; inhibition, % at 10 µM; 320,000 compounds, 0.1% hits; AID 2650;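 active means more than half of replicates show inhibition above 20%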;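 further: GST-tagged GSK-3 alpha with peptide substrate and 25 µM ATP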
Of the large screens only hits and unclear results are named; the others gave an inactive call; [ ] = dose if it differs, or a comment.

Cc1ccc(S(=O)(=O)N(C)C[C@H]2Oc3ccc(NC(=O)Nc4cccc5ccccc45)cc3C(=O)N([C@H](C)CO)C[C@H]2C)cc1	none (no result: STK33 inh, CDK5 inh, GSK3beta inhib, GSK3 alpha inh)
Cc1ccc(C(=O)Nc2ccc(C(=O)N/N=C/c3cccnc3)cc2)cc1	none
C[C@@H]1CCCCO[C@H](CN(C)Cc2ccc(C(F)(F)F)cc2)[C@@H](C)CN([C@@H](C)CO)C(=O)c2cc(NC(=O)c3ccccc3)ccc2O1	none (no result: STK33 inh, CDK5 inh, GSK3beta inhib, GSK3 alpha inh)
Cc1ccc(C(O)(C(=O)NN(C(=O)c2ccccc2)c2ccccc2)c2ccc(C)cc2)cc1	none (no result: GSIS activator)
COc1ccc(NC(=O)Nc2cccc3c2O[C@@H](CN(C)S(=O)(=O)c2cn(C)cn2)[C@@H](C)CN([C@@H](C)CO)C3=O)cc1	none (no result: STK33 inh, CDK5 inh, GSK3beta inhib, GSK3 alpha inh)
O=C(Nc1ccccc1)NN(C(=O)CCl)c1ccccc1	none
COP(=O)(OC)c1nc(-c2cccc3ccccc23)oc1NCCc1ccccc1	none
COC(=O)c1c(NC(=O)CN2C(=O)NC3(CCC(C)CC3)C2=O)sc2c1CCC2 (configuration not stated)	none (no result: Env fusion inh, GSK3beta inhib)
Cc1ccc(NC(=O)c2cc(CC(C)C)nc3ccccc23)cc1	Env fusion inh 67.5
COc1ccc(S(=O)(=O)N[C@H]2C=C[C@H](CC(=O)N3CCc4ccccc4C3)O[C@@H]2CO)cc1	none (no result: STK33 inh, CDK5 inh, GSK3beta inhib, GSK3 alpha inh)
O=[N+]([O-])c1ccccc1Sc1nccn1Cc1ccccc1	GSIS activator 53.6
c1ccc(CCN2CCN=C2Nc2ccccc2)cc1	GSIS activator 42
Cc1c(Cc2ccccc2)sc(NC(=O)C(C)(C)C)c1C(N)=O	GSIS activator 46
CO[C@H]1CN(C)C(=O)c2ccc(NC(=O)NC(C)C)cc2OC[C@@H](C)N(Cc2cocn2)C[C@H]1C	none (no result: STK33 inh, CDK5 inh, GSK3beta inhib, GSK3 alpha inh)
FC(F)Oc1ccc(/C=N/NC(=S)Nc2cc(C(F)(F)F)ccc2Cl)cc1	GSIS activator 110.8
O=C(C[C@@H]1CC[C@H]2[C@@H](COC[C@@H](O)CN2C(=O)c2ccc(F)cc2)O1)NC1Cc2ccccc2C1	Env fusion inh 66.9[16.7 µM] (no result: STK33 inh, CDK5 inh, GSK3beta inhib, GSK3 alpha inh)
CCCN1[C@@H]2c3ccc(C4=CCCC4)c(=O)n3C[C@@H]2[C@@H](CO)[C@@H]1C(=O)NCCCN(C)C	none (no result: STK33 inh, Env fusion inh, CDK5 inh, GSK3beta inhib, GSK3 alpha inh)
Cc1ccc(-c2csc3nnc(SCC(=O)Nc4cccc(C)n4)n23)cc1	Env fusion inh 107.0
CN(C)C(=O)c1cccc(-c2ccc3c(c2)[C@H]2[C@H](CCN2C(=O)c2ccccc2F)[C@H](CO)N3)c1	none (no result: STK33 inh, Env fusion inh, CDK5 inh, GSK3beta inhib, GSK3 alpha inh)
C[C@@H]1CN([C@H](C)CO)C(=O)c2cc(C#CCc3ccccc3)cnc2O[C@H]1CN(C)C(=O)C1CCC1	GSIS activator 54 (no result: STK33 inh, CDK5 inh, GSK3beta inhib, GSK3 alpha inh)
COc1ccc(NS(=O)(=O)c2ccc(N3CCCC3)c(NC(=S)Nc3cccc(C)c3C)c2)cc1	Env fusion inh 149
C[C@H](CO)N1C[C@H](C)[C@H](CN(C)S(=O)(=O)c2ccc(F)cc2)Oc2ccc(NS(=O)(=O)c3ccccc3)cc2CC1=O	Env fusion inh 86[16.7 µM] (no result: STK33 inh, CDK5 inh, GSK3beta inhib, GSK3 alpha inh)
CCN(CC)S(=O)(=O)c1cc([N+](=O)[O-])ccc1NNC(=O)Nc1ccc(Cl)c(Cl)c1	Env fusion inh 97 (no result: GSIS activator)
C[C@H]1CN([C@@H](C)CO)S(=O)(=O)c2ccc(-c3cccc(C#N)c3)cc2O[C@H]1CN(C)Cc1cccc(F)c1	Env fusion inh 74[16.7 µM] (no result: STK33 inh, CDK5 inh, GSK3beta inhib, GSK3 alpha inh)
Nc1cc(=O)[nH]c(SCCSc2ccc(F)cc2)n1	Env fusion inh 66.2
CC1CCC(C(C)C)C(OC(=O)Cn2c(-c3ccc(Cl)cc3)[n+](C)c3ccccc32)C1 (configuration not stated)	Env fusion inh 68
COC(=O)[C@H](CC(C)C)NS(=O)(=O)c1ccccc1	none
CCCNC(=O)N1[C@H](C#N)[C@H](c2ccc(-c3ccc(C(=O)N(C)C)cc3)cc2)[C@@H]1CO	Env fusion inh 68.1[16.7 µM] (no result: STK33 inh, CDK5 inh, GSK3beta inhib, GSK3 alpha inh)
CN1C[C@@H]2C[C@@H](C3=Cc4cc(Cl)ccc4OC3)N3CCC[C@@]23C1=O	none
COc1nc(-c2ccccc2)c2cc(C)ccc2n1	GSIS activator 72.0
C[C@@H]1CN([C@@H](C)CO)C(=O)c2cc(NC(=O)CCN3CCOCC3)ccc2O[C@@H]1CN(C)Cc1ccc(C(=O)Nc2ccccc2N)cc1	none (no result: STK33 inh, Env fusion inh, CDK5 inh, GSK3beta inhib, GSK3 alpha inh)
CC(=O)c1ccc2c(c1)N(Cc1ccccc1)C(=O)C(C)S2 (configuration not stated)	GSIS activator 50 (no result: STK33 inh, CDK5 inh, GSK3beta inhib, GSK3 alpha inh)
